# According to ChEMBL document CHEMBL5724801, “EUbOPEN Chemogenomics Library - Multiplex” (2024):
# “And” between values parts separate entries of the source, which are not always exact repeats. Identical values can stand only once.
# Tested on: HEK-293T
# Test: Multiplex assay against HEK293T
# Type: toxicity, cell-based
# Details: human
# Method in brief: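 Live cells were stained at seeding with Hoechst33342, BioTracker Green Microtubule Cytoskeleton Dye, MitoTracker Red and Annexin V Alexa Fluor 680, then imaged on a CQ1 microscope at 37°C and 5% CO2 after compound addition. CellPathfinder machine-learning gating split cells into Hoechst high-intensity objects or normal cells. Normal cells were split into healthy, pyknosed or fragmented nuclei, and pyknosed cells into mitotic or apoptotic. Tubulin, mitochondrial-mass and membrane-permeability phenotypes are per cents of healthy-nucleus cells.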
# [1] = 12 h, 1 µM, compound concentration 1 uM
# [2] = 12 h, 10 µM, compound concentration 10 uM
# [3] = 24 h, 1 µM, compound concentration 1 uM
# [4] = 24 h, 10 µM, compound concentration 10 uM
# [5] = 48 h, 1 µM, compound concentration 1 uM
# [6] = 48 h, 10 µM, compound concentration 10 uM
structure (smiles),measurement,setting,value
FC(F)(F)c1ccccc1-c1cc(C(F)(F)F)c2[nH]c(C3=NOC4(CCCCC4)C3)nc2c1,Population Apoptotic (%),[1],5.48% and 14.05%
same,Population Fragmented Nuclei (%),[1],1.23% and 6.04%
same,Population Hoechst High Intensity Objects (%),[1],0%
same,Population Membrane Permeable-Phenotype (%),[1],0%
same,Population Mitochondria Different-Phenotype (%),[1],43.68% and 36.84%
same,Population Mitotic Cells (%),[1],94.52% and 85.95%
same,Population Normal (%),[1],100%
same,Population Pyknosed Nuclei (%),[1],45.06% and 81.21%
same,Total Cell Count,[1],324 and 149
same,Population Apoptotic (%),[2],11.51% and 25.77%
same,Population Fragmented Nuclei (%),[2],0.39% and 4.42%
same,Population Hoechst High Intensity Objects (%),[2],0.78% and 0%
same,Population Membrane Permeable-Phenotype (%),[2],0%
same,Population Mitochondria Different-Phenotype (%),[2],32.17% and 18.18%
same,Population Mitotic Cells (%),[2],88.49% and 74.23%
same,Population Normal (%),[2],99.22% and 100%
same,Population Pyknosed Nuclei (%),[2],54.51% and 85.84%
same,Population Tubulin-Different-Phenotype (%),[2],40.87% and 45.45%
same,Total Cell Count,[2],257 and 113
same,Population Apoptotic (%),[3],10.89% and 15.53%
same,Population Fragmented Nuclei (%),[3],1.48% and 2.1%
same,Population Hoechst High Intensity Objects (%),[3],0%
same,Population Membrane Permeable-Phenotype (%),[3],0.93% and 5.41%
same,Population Mitochondria Different-Phenotype (%),[3],18.75% and 24.32%
same,Population Mitotic Cells (%),[3],89.11% and 84.47%
same,Population Normal (%),[3],100%
same,Population Tubulin-Different-Phenotype (%),[3],18.29% and 21.62%
same,Population Apoptotic (%),[4],37.98% and 40%
same,Population Fragmented Nuclei (%),[4],1.06% and 5.51%
same,Population Hoechst High Intensity Objects (%),[4],0.7% and 0%
same,Population Membrane Permeable-Phenotype (%),[4],0.66% and 0%
same,Population Mitochondria Different-Phenotype (%),[4],57.89% and 50%
same,Population Mitotic Cells (%),[4],62.02% and 60%
same,Population Normal (%),[4],99.3% and 100%
same,Population Pyknosed Nuclei (%),[4],45.42% and 86.61%
same,Population Tubulin-Different-Phenotype (%),[4],72.37% and 30%
same,Total Cell Count,[4],286 and 127
same,Population Fragmented Nuclei (%),[5],2% and 1.31%
same,Population Healthy Nuclei (%),[5],85.85% and 52.94%
same,Population Hoechst High Intensity Objects (%),[5],0%
same,Population Membrane Permeable-Phenotype (%),[5],4.66% and 2.47%
same,Population Mitochondria Different-Phenotype (%),[5],18.43% and 25.93%
same,Population Mitotic Cells (%),[5],94.52% and 78.57%
same,Population Normal (%),[5],100%
same,Population Apoptotic (%),[6],29.75% and 35.21%
same,Population Fragmented Nuclei (%),[6],1.37% and 5.17%
same,Population Healthy Nuclei (%),[6],74.95% and 33.62%
same,Population Hoechst High Intensity Objects (%),[6],0%
same,Population Membrane Permeable-Phenotype (%),[6],3.92% and 2.56%
same,Population Mitochondria Different-Phenotype (%),[6],79.11% and 61.54%
same,Population Mitotic Cells (%),[6],70.25% and 64.79%
same,Population Normal (%),[6],100%
same,Population Pyknosed Nuclei (%),[6],23.68% and 61.21%
Cc1ccc(F)cc1C(=O)Nc1ccc(C(=O)N2Cc3cccn3Cc3ccccc32)c(Cl)c1 [LIXIVAPTAN],Population Apoptotic (%),[1],36% and 40%
same,Population Fragmented Nuclei (%),[1],5% and 6%
same,Population Healthy Nuclei (%),[1],83% and 74%
same,Population Hoechst High Intensity Objects (%),[1],7% and 5%
same,Population Membrane Permeable-Phenotype (%),[1],0%
same,Population Mitochondria Different-Phenotype (%),[1],45% and 57%
same,Population Mitotic Cells (%),[1],63% and 60%
same,Population Normal (%),[1],92% and 94%
same,Population Pyknosed Nuclei (%),[1],10% and 19%
same,Population Tubulin-Different-Phenotype (%),[1],38% and 32%
same,Total Cell Count,[1],486 and 335
same,Population Apoptotic (%),[2],46% and 50%
same,Population Fragmented Nuclei (%),[2],6%
same,Population Healthy Nuclei (%),[2],70% and 67%
same,Population Hoechst High Intensity Objects (%),[2],10% and 6%
same,Population Membrane Permeable-Phenotype (%),[2],0% and 1%
same,Population Mitochondria Different-Phenotype (%),[2],75% and 81%
same,Population Mitotic Cells (%),[2],53% and 50%
same,Population Normal (%),[2],89% and 93%
same,Population Pyknosed Nuclei (%),[2],22% and 25%
same,Population Tubulin-Different-Phenotype (%),[2],78% and 67%
same,Total Cell Count,[2],339 and 357
same,Population Apoptotic (%),[3],30% and 36%
same,Population Fragmented Nuclei (%),[3],9% and 10%
same,Population Healthy Nuclei (%),[3],77% and 76%
same,Population Hoechst High Intensity Objects (%),[3],5% and 7%
same,Population Membrane Permeable-Phenotype (%),[3],0%
same,Population Mitochondria Different-Phenotype (%),[3],30% and 42%
same,Population Mitotic Cells (%),[3],69% and 63%
same,Population Normal (%),[3],94% and 92%
same,Population Pyknosed Nuclei (%),[3],13%
same,Population Tubulin-Different-Phenotype (%),[3],24% and 22%
same,Total Cell Count,[3],595 and 423
same,Population Apoptotic (%),[4],37% and 58%
same,Population Fragmented Nuclei (%),[4],5% and 8%
same,Population Healthy Nuclei (%),[4],69% and 72%
same,Population Hoechst High Intensity Objects (%),[4],7% and 6%
same,Population Membrane Permeable-Phenotype (%),[4],0%
same,Population Mitochondria Different-Phenotype (%),[4],74% and 78%
same,Population Mitotic Cells (%),[4],62% and 41%
same,Population Normal (%),[4],92% and 93%
same,Population Pyknosed Nuclei (%),[4],24% and 19%
same,Population Tubulin-Different-Phenotype (%),[4],71% and 69%
same,Total Cell Count,[4],392 and 401
same,Population Apoptotic (%),[5],22% and 17%
same,Population Fragmented Nuclei (%),[5],12%
same,Population Healthy Nuclei (%),[5],80%
same,Population Hoechst High Intensity Objects (%),[5],2% and 4%
same,Population Membrane Permeable-Phenotype (%),[5],0%
same,Population Mitochondria Different-Phenotype (%),[5],19% and 24%
same,Population Mitotic Cells (%),[5],77% and 82%
same,Population Normal (%),[5],97% and 95%
same,Population Pyknosed Nuclei (%),[5],6% and 7%
same,Population Tubulin-Different-Phenotype (%),[5],17% and 21%
same,Total Cell Count,[5],995 and 643
same,Population Apoptotic (%),[6],43% and 46%
same,Population Fragmented Nuclei (%),[6],9% and 11%
same,Population Healthy Nuclei (%),[6],74%
same,Population Hoechst High Intensity Objects (%),[6],7% and 8%
same,Population Membrane Permeable-Phenotype (%),[6],0%
same,Population Mitochondria Different-Phenotype (%),[6],72% and 71%
same,Population Mitotic Cells (%),[6],56% and 53%
same,Population Normal (%),[6],92% and 91%
same,Population Pyknosed Nuclei (%),[6],16% and 14%
same,Population Tubulin-Different-Phenotype (%),[6],69% and 59%
same,Total Cell Count,[6],489 and 437
